Source: PubChem BioAssay
Activity calls are given as the source filed them.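 Rule for the calls, unless noted: active = viability loss from added drug above about 55%, and viability with drug at most 40%, in both replicates (limit read from the data, passing the limit was not always enough); inconclusive = both conditions met in only one replicate; inactive = neither replicate meets both conditions.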

Assays:
[1] = reducers of endogenous Her2 protein level, primary screen, SKBR3 breast tumor cells, AlphaScreen, ATP viability (AID 461;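 active = Her2 level under about 52% in both replicate screens, with viability over 70% of control, limit read from the data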;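 for Her2 level: lower value means less Her2 protein in the cells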;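 for viability: percent of carrier control wells set as 100% viability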); settings: 18-24 h, measured here: SKBR3 viability, ATP luminescence, at 10 µM
[2] = target: Receptor tyrosine-protein kinase erbB-2 (Homo sapiens) (UniProt P04626); test: as above; settings: 18-24 h, at 10 µM, stronger effect = lower value
Chain of Receptor tyrosine-protein kinase erbB-2 (Homo sapiens) (P04626 whole entry, looked up): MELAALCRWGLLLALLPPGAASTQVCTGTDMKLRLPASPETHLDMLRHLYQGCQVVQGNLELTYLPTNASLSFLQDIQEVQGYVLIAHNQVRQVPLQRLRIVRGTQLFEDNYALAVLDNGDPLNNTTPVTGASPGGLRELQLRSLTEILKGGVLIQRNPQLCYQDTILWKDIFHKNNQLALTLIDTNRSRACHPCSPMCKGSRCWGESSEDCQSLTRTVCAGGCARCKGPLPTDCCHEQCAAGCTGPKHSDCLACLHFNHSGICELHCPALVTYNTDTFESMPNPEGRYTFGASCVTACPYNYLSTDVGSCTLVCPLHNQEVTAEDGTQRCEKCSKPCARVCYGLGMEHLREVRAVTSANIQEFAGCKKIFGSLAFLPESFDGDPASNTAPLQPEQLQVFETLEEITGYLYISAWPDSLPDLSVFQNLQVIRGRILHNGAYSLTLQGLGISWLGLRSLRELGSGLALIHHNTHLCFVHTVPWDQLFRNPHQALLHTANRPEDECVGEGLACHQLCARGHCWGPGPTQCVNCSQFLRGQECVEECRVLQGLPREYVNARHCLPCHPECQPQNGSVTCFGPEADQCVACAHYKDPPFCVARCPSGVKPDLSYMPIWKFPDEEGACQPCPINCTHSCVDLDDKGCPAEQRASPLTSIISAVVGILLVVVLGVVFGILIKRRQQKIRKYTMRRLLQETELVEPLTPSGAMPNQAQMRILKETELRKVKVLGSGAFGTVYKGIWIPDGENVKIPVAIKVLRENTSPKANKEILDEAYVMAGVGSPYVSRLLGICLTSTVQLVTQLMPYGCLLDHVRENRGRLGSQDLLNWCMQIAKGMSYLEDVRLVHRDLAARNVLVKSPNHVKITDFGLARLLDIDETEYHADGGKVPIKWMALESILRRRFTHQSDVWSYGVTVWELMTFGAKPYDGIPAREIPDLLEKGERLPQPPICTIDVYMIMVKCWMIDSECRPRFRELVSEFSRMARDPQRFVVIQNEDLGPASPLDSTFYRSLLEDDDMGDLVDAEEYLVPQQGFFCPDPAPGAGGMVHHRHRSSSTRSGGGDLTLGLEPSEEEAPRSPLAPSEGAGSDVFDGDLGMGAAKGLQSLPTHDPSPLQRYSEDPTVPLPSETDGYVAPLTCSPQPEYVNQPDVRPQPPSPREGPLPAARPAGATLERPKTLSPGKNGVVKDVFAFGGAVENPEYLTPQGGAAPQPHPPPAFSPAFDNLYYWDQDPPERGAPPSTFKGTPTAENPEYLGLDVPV

[3] = SK-BR-3 cell growth inhibitors, pilot screen, 24 h, human (AID 572;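 active = viability at or below 10% of carrier control in both of two separate runs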;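 note: compound exposure lasted between 18 and 24 h rather than exactly 24 h; 100% = carrier-treated control wells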); settings: SK-BR-3 viability, CellTiter-Glo luminescence, at 10 µM, stronger effect = lower value
[4] = HUVEC growth inhibition – cell-based, human, primary screen (AID 575;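 active = viability at or below 30% in both replicate assays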;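 note: 100% = median of untreated cell wells with 0.1% DMSO on each plate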); settings: HUVEC proliferation, CellTiter-Glo luminescence, 72 h; at 10 µM; stronger effect = lower value
How it was run: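 Test system: primary human umbilical vein endothelial cells. Quantity: 1250 cells/well. Compound: single 10 µM dose, 0.1% DMSO, from 5x medium stock. Timing: 72 h treatment at 37 °C. Detection: ATP-based CellTiter-Glo luminescent read. Benchmarks: vehicle and MePR control wells. Format: 384-well plates coated with collagen.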

[5] = growth inhibitors of H69AR lung tumor, primary screen, human, duplicate replicates (AID 580;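 active = viability at or under a set limit in both replicates, limit being median viability minus 3 SD, cut at about 48% in these data, passing the limit was not always enough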;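 note: 100% = mean luminescence of untreated wells and 0% = no signal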); settings: H69AR lung tumor cells viability, ATP luminescence, 72 h; at 10 µM; stronger effect = lower value
[6] = reversal of MRP1-mediated doxorubicin resistance, pilot screen, H69AR cells, doxorubicin co-treatment (AID 601); settings: CellTiter-Glo, 72 h, at 10 µM; for differential viability (reversal): stronger effect = higher value
[7] = 384-well plate pilot, post-Golgi transport modulator project, inhibition of yeast transport mutant growth (AID 636; in the data active = inhibition above about 31%); settings: absorbance 615 nm, about 18 h, stronger effect = higher value
[8] = growth suppression of yeast trafficking mutant, preliminary HTS, modulators of trafficking downstream of Golgi apparatus project, 1536-format plate, OD 615 nm (AID 637; in the data active = inhibition above about 30%); settings: yeast transport mutant growth, absorbance 615 nm, 18 h; stronger effect = higher value
[9] = H69AR cells + 2 uM doxorubicin, measured here: viability with 2 uM doxorubicin, stronger effect = lower value
[10] = H69AR cells, compound alone cytotoxicity

SMILES	viability [1]	Her2 level [2]	viability [3]	viability [4]	viability [5]	differential viability (reversal) ([6]; H69AR cells + 2 uM doxorubicin)	viability [6, 9]	viability [6, 10]	inhibition [7]	inhibition [8]
CC(C)OC(=O)C(CC(=O)O)NCc1ccccc1 (stereo not given)	98%	91.5% (inactive)	98% (inactive)	97.5% (inactive)	91.6% (inactive)	3.69% (inactive)	88%	91.6%	-2.63% (inactive)	-1.29% (inactive)
CCC(C)(C)n1nnnc1C(c1ccncc1)N1CCN(c2cccc(OC)c2)CC1 (stereo not given)	77.5%	82.5% (inactive)	77.5% (inactive)	91.9% (inactive)	85.3% (inactive)	-0.525% (inactive)	85.8%	85.3%	-2.67% (inactive)	4.26% (inactive)
CCCCC(CC)CNC(=O)C1CCCN(S(=O)(=O)c2cnc[nH]2)C1 (stereo not given)	91.5%	95.5% (inactive)	91.5% (inactive)	105% (inactive)	92.2% (inactive)	-1.91% (inactive)	94.1%	92.2%	-2.67% (inactive)	2.79% (inactive)
CC(=O)c1coc2ccc(OCC(=O)O)cc12	104%	90.5% (inactive)	104% (inactive)	105% (inactive)	98% (inactive)	5.29% (inactive)	92.7%	98%	-4% (inactive)	-4.26% (inactive)
COC(=O)CNC(=O)c1c(C)cc(=O)oc1C	89.5%	104% (inactive)	89.5% (inactive)	90.3% (inactive)	97.1% (inactive)	5.65% (inactive)	91.4%	97.1%	-4.27% (inactive)	-8.55% (inactive)
Cc1ccc(S(=O)(=O)N2CCN(S(C)(=O)=O)C2c2ccccc2)cc1 (stereo not given)	82%	96% (inactive)	82% (inactive)	103% (inactive)	94.4% (inactive)	-12% (inactive)	106%	94.4%	0.13% (inactive)	0% (inactive)
CC(Oc1ccc(Cl)cc1Cl)c1nc(-c2ccc(NC(=O)c3cccnc3)cc2)no1 (stereo not given)	93.5%	74.5% (inactive)	93.5% (inactive)	55% (inactive)	8.04% (active)	-10.7% (inactive)	18.8%	8.04%	0% (inactive)	22.2% (inactive)
CC1(C)Cc2noc(N)c2C(C)(C)N1OC(=O)c1ccco1	118%	82.5% (inactive)	118% (inactive)	93.1% (inactive)	94.5% (inactive)	2.83% (inactive)	91.7%	94.5%	-3.55% (inactive)	3.81% (inactive)
O=C(OCC(=O)c1c[nH]c2ccccc12)C1=COCCO1	96%	76.5% (inactive)	96% (inactive)	100% (inactive)	97.5% (inactive)	-2.48% (inactive)	100%	97.5%	-6.62% (inactive)	6.17% (inactive)
COC(=O)c1cnc2c(C(F)(F)F)cccc2c1OC	104%	106% (inactive)	104% (inactive)	97.6% (inactive)	98.4% (inactive)	11.6% (inactive)	86.8%	98.4%	-5.33% (inactive)	-1.31% (inactive)
Cc1nnc(C)n1/N=C/c1cccc(Oc2ccccc2)c1	100%	78.5% (inactive)	100% (inactive)	98% (inactive)	87.4% (inactive)	4.77% (inactive)	82.6%	87.4%	-1.97% (inactive)	0.16% (inactive)
Cc1ccc(NC(=O)C2CCCN(S(=O)(=O)c3cnc[nH]3)C2)cc1F (stereo not given)	104%	94% (inactive)	104% (inactive)	111% (inactive)	95.1% (inactive)	-0.16% (inactive)	95.3%	95.1%	-3.73% (inactive)	-3.11% (inactive)
COc1ccccc1CNC(=O)CCNC(=O)Cn1ccc2ccccc2c1=O	93%	92% (inactive)	93% (inactive)	98.3% (inactive)	100% (inactive)	12.8% (inactive)	87.4%	100%	-0.13% (inactive)	4.59% (inactive)
CC(C)(C)OC(=O)N1CCCC1C(=O)N1CCc2ccccc21 (stereo not given)	95.5%	86% (inactive)	95.5% (inactive)	94.9% (inactive)	84.9% (inactive)	-4.58% (inactive)	89.4%	84.9%	1.17% (inactive)	-3.81% (inactive)
O=C(CCn1nc(-c2ccc(Cl)cc2)ccc1=O)N1CCN(c2ccccn2)CC1	96.5%	92.5% (inactive)	96.5% (inactive)	101% (inactive)	91.1% (inactive)	-4.79% (inactive)	95.9%	91.1%	-3.42% (inactive)	-3.87% (inactive)
O=C(CCC(=O)c1cccs1)NCc1ccccc1	102%	114% (inactive)	102% (inactive)	98.2% (inactive)	97.8% (inactive)	-0.02% (inactive)	97.8%	97.8%	-3.64% (inactive)	-2.22% (inactive)
COC(=O)c1cc(NC(=O)C2COc3ccccc3O2)cc(C(=O)OC)c1 (stereo not given)	106%	86% (inactive)	106% (inactive)	91.1% (inactive)	84.2% (inactive)	10.2% (inactive)	74%	84.2%	-5.6% (inactive)	0.32% (inactive)
CCOC(=O)CNC(=O)CSc1ncnc2c1cnn2Cc1ccccc1	96%	82.5% (inactive)	96% (inactive)	54.5% (inactive)	100% (inactive)	10.3% (inactive)	90.1%	100%	-5.84% (inactive)	-6.56% (inactive)
Cc1ccc(S(=O)(=O)Cc2ccc(C(=O)NCc3ccc4c(c3)OCO4)o2)cc1	98%	84% (inactive)	98% (inactive)	84.7% (inactive)	94.1% (inactive)	6.79% (inactive)	87.3%	94.1%	-3.29% (inactive)	-4.76% (inactive)
Cc1cc(NC(=O)CN2CCC(O)(c3cccc(F)c3)CC2)no1	97%	107% (inactive)	97% (inactive)	110% (inactive)	109% (inactive)	22.5% (inactive)	86.6%	109%	-0.27% (inactive)	-6.83% (inactive)
Cc1ccc(C(c2nnnn2CCC(C)C)N2CCN(C)CC2)cc1 (stereo not given)	90.5%	84% (inactive)	90.5% (inactive)	97.9% (inactive)	98.8% (inactive)	5.6% (inactive)	93.2%	98.8%	-6.67% (inactive)	1.97% (inactive)
Cc1[nH]c(=O)[nH]c(=O)c1S(=O)(=O)Nc1ccc(Oc2ccccc2)cc1	96%	84.5% (inactive)	96% (inactive)	93.6% (inactive)	97.8% (inactive)	10.3% (inactive)	87.5%	97.8%	-0.66% (inactive)	1.45% (inactive)
CCc1nnc(NC(=O)C2CCN(c3nccc(C)n3)CC2)s1	112%	93% (inactive)	112% (inactive)	100% (inactive)	99.5% (inactive)	5.65% (inactive)	93.9%	99.5%	-6.22% (inactive)	-2.17% (inactive)
CCc1ccc(NS(=O)(=O)c2cccs2)cc1	97.5%	102% (inactive)	97.5% (inactive)	101% (inactive)	96% (inactive)	2% (inactive)	94%	96%	-2.24% (inactive)	1.48% (inactive)
Cc1cc(NS(=O)(=O)c2ccc(Nc3nc(-c4sc(N)nc4C)cs3)cc2)no1	104%	116% (inactive)	104% (inactive)	75.5% (inactive)	98% (inactive)	9.14% (inactive)	88.8%	98%	-4.08% (inactive)	-4% (inactive)
COc1ccc(N2CCN(CCCNC(=O)C3CCCN(S(=O)(=O)c4cnc[nH]4)C3)CC2)cc1 (stereo not given)	95.5%	102% (inactive)	95.5% (inactive)	93.4% (inactive)	103% (inactive)	14% (inactive)	89%	103%	-4% (inactive)	-4.26% (inactive)
O=C(O)c1cc(Cl)c(Cl)cc1C(=O)N1CCCC1	97.5%	100% (inactive)	97.5% (inactive)	87.2% (inactive)	98.7% (inactive)	-2.26% (inactive)	101%	98.7%	-1.79% (inactive)	-1.17% (inactive)
COC(=O)c1cccc(NC(=O)NC2CCCN2S(=O)(=O)c2ccc(Cl)cc2)c1 (stereo not given)	83%	75.5% (inactive)	83% (inactive)	82.6% (inactive)	94.1% (inactive)	11.4% (inactive)	82.7%	94.1%	-4.53% (inactive)	-7.05% (inactive)
